Measurements as given in ChEMBL document CHEMBL1146199, “Daptomycin susceptibility of unusual gram-positive bacteria: comparison of results obtained by the Etest and the broth microdilution method” (2007).
Converted amounts (≈) assume the structure as drawn.

What was measured:
Assay type in all cases: functional
Leuconostoc [1] = assay: Antimicrobial activity against Leuconostoc spp. by broth microdilution method
Summary of the method: (§1)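 MIC by CLSI broth microdilution in Mueller-Hinton broth. Daptomycin testing used broth supplemented with calcium at physiological level (50 μg/ml). Vancomycin and linezolid were tested from standard powders. Control strains were S. aureus ATCC 29213 and Enterococcus faecalis 29212.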

Rhodococcus sp. [2] = assay: Antimicrobial activity against Rhodococcus spp. by Etest; settings: Rhodococcus sp. (in: high G+C Gram-positive bacteria)
Summary of the method: (§2)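 Daptomycin MIC read from an Etest strip carrying a daptomycin-plus-calcium gradient, run per manufacturer's instructions. Each isolate was compared with its broth microdilution MIC (Mueller-Hinton broth, 50 μg/ml calcium). Agreement was defined as within 1 twofold dilution. Mean log2 difference was tested by one-sample t test.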

Pediococcus [3] = assay: Antimicrobial activity against Pediococcus spp. by Etest; summary of the method: as §2
Pediococcus [4] = assay: Antimicrobial activity against Pediococcus spp. by broth microdilution method; summary of the method: as §1
Nocardia brasiliensis [5] = assay: Antimicrobial activity against Nocardis brasiliensis by Etest; summary of the method: as §2
Nocardia sp. [6] = assay: Antimicrobial activity against Nocardia spp. by Etest; summary of the method: as §2
Nocardia sp. [7] = assay: Antimicrobial activity against Nocardia spp. by broth microdilution method; summary of the method: as §1
Nocardia brasiliensis [8] = assay: Antimicrobial activity against Nocardis brasiliensis by broth microdilution method; summary of the method: as §1
Listeria monocytogenes [9] = assay: Antimicrobial activity against Listeria monocytogenes by Etest; summary of the method: as §2
Nocardia asteroides [10] = assay: Antimicrobial activity against Nocardia asteroids by Etest; summary of the method: as §2
Nocardia asteroides [11] = assay: Antimicrobial activity against Nocardia asteroides by broth microdilution method; summary of the method: as §1
Leuconostoc [12] = assay: Antimicrobial activity against Leuconostac spp. by Etest; summary of the method: as §2
Listeria monocytogenes [13] = assay: Antimicrobial activity against Listeria monocytogenes by broth microdilution method; summary of the method: as §1
Rhodococcus sp. [14] = assay: Antimicrobial activity against Rhodococcus spp. by broth microdilution method; settings: Rhodococcus sp. (in: high G+C Gram-positive bacteria); summary of the method: as §1

| SMILES | MIC50 (Leuconostoc [1]) [µg/mL] | MIC90 (Leuconostoc [1]) [µg/mL] | MIC50 (Pediococcus [4]) [µg/mL] | MIC90 (Pediococcus [4]) [µg/mL] | MIC50 (Nocardia sp. [7]) [µg/mL] | MIC90 (Nocardia sp. [7]) [µg/mL] | MIC50 (Nocardia brasiliensis [8]) [µg/mL] | MIC90 (Nocardia brasiliensis [8]) [µg/mL] | MIC50 (Nocardia asteroides [11]) [µg/mL] | MIC90 (Nocardia asteroides [11]) [µg/mL] | MIC50 (Listeria monocytogenes [13]) [µg/mL] | MIC90 (Listeria monocytogenes [13]) [µg/mL] | MIC50 (Rhodococcus sp. [14]) [µg/mL] | MIC90 (Rhodococcus sp. [14]) [µg/mL] | further results |
| --- | --- | --- | --- | --- | --- | --- | --- | --- | --- | --- | --- | --- | --- | --- | --- |
| CCCCCCCCCC(=O)N[C@@H](Cc1c[nH]c2ccccc12)C(=O)N[C@H](CC(N)=O)C(=O)N[C@@H](CC(=O)O)C(=O)N[C@@H]1C(=O)NCC(=O)N[C@@H](CCCN)C(=O)N[C@@H](CC(=O)O)C(=O)N[C@H](C)C(=O)N[C@@H](CC(=O)O)C(=O)NCC(=O)N[C@H](CO)C(=O)N[C@@H]([C@H](C)CC(=O)O)C(=O)N[C@@H](CC(=O)c2ccccc2N)C(=O)O[C@@H]1C | 0.12 (≈ 0.074 µM) | 0.25 (≈ 0.154 µM) | 0.25 (≈ 0.154 µM) | 0.5 (≈ 0.309 µM) | > 64 | > 64 | > 64 | > 64 | > 64 | > 64 | 4 (≈ 2.47 µM) | 4 (≈ 2.47 µM) | > 64 | > 64 | MIC50 (Rhodococcus sp. [2]): 96 µg/mL (≈ 59.2 µM); MIC90 (Rhodococcus sp. [2]): > 256 µg/mL; MIC50 (Pediococcus [3]): 0.25 µg/mL (≈ 0.154 µM); MIC90 (Pediococcus [3]): 0.5 µg/mL (≈ 0.309 µM); MIC50 (Nocardia brasiliensis [5]): > 256 µg/mL; MIC90 (Nocardia brasiliensis [5]): > 256 µg/mL; MIC50 (Nocardia sp. [6]): > 256 µg/mL; MIC90 (Nocardia sp. [6]): > 256 µg/mL; MIC50 (Listeria monocytogenes [9]): 3 µg/mL (≈ 1.85 µM); MIC90 (Listeria monocytogenes [9]): 4 µg/mL (≈ 2.47 µM); MIC50 (Nocardia asteroides [10]): > 256 µg/mL; MIC90 (Nocardia asteroides [10]): > 256 µg/mL; MIC50 (Leuconostoc [12]): 0.25 µg/mL (≈ 0.154 µM); MIC90 (Leuconostoc [12]): 0.5 µg/mL (≈ 0.309 µM) |
| CC(=O)NC[C@H]1CN(c2ccc(N3CCOCC3)c(F)c2)C(=O)O1 [LINEZOLID] | 4 (≈ 11.9 µM) | 4 (≈ 11.9 µM) | 2 (≈ 5.93 µM) | 4 (≈ 11.9 µM) | 4 (≈ 11.9 µM) | 4 (≈ 11.9 µM) | 8 (≈ 23.7 µM) | 8 (≈ 23.7 µM) | 4 (≈ 11.9 µM) | 4 (≈ 11.9 µM) | 2 (≈ 5.93 µM) | 2 (≈ 5.93 µM) | 1 (≈ 2.96 µM) | 2 (≈ 5.93 µM) | – |
| CN[C@H](CC(C)C)C(=O)N[C@H]1C(=O)N[C@@H](CC(N)=O)C(=O)N[C@H]2C(=O)N[C@H]3C(=O)N[C@H](C(=O)N[C@H](C(=O)O)c4cc(O)cc(O)c4-c4cc3ccc4O)[C@H](O)c3ccc(c(Cl)c3)Oc3cc2cc(c3O[C@@H]2O[C@H](CO)[C@@H](O)[C@H](O)[C@H]2O[C@H]2C[C@](C)(N)[C@H](O)[C@H](C)O2)Oc2ccc(cc2Cl)[C@H]1O [VANCOMYCIN] | > 64 | > 64 | > 64 | > 64 | > 64 | > 64 | > 64 | > 64 | > 64 | > 64 | 1 (≈ 0.69 µM) | 1 (≈ 0.69 µM) | 1 (≈ 0.69 µM) | > 64 | – |
